The entries come from a sample that favours hits as a whole.
UPR CHOP act: activators of apoptotic CHOP UPR arm, primary screen, cell-based, CHO-CHOP luciferase reporter, luminescence, uHTS; UPR activation; percent of tunicamycin response over DMSO baseline; 330,000 compounds, 0.34% hits; activation, % at 10 µM;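 active means at 10 µM dose, activation of 40% or more, normalized to positive control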;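 further: 100% = tunicamycin at 10 µg/mL and 0% = DMSO alone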
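Material: CHO-CHOP cells, stable luciferase reporter of PERK-eIF2a-CHOP signalling; quantity: 500 reporter cells seeded per well; buffer or medium: F12 medium containing 10% fetal bovine serum; compound: one dose, 10 µM in 0.5% DMSO; incubation: 6 h compound treatment, 37 °C; measured by: Steady-Glo luciferase luminescence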
CHOP inh: inhibitors of CHOP promoter induction, primary screen, cell-based, unfolded protein response, luciferase reporter; inhibition, % at 10 µM; CHO-K1 CHOP-promoter luciferase, tunicamycin-induced, 15-18 h; 220,000 compounds, 3.8% hits;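 active means compounds that reduced the stress-induced luciferase reporter signal by more than about 70% of percent inhibition, limit read from the data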;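 further: 0% = tunicamycin plus vehicle and 100% = wells without tunicamycin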
TLR4-MyD88 BLA: inhibitors of TLR4-MyD88 association in cells, primary screen, cell-based, HeLa CL3-4, BLA complementation, FRET ratio; HeLa CL3-4 TLR4/MyD88 BLA complementation; 200,000 compounds, 0.18% hits; inhibition, % at 8.4 µM; AID 861, 2007; Toll-like receptor 4 (Homo sapiens) + Myeloid differentiation primary response protein …; in the data active means inhibition above about 25%;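 further: 0% = vehicle and 100% = reference inhibitor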
UPR XBP1 act: activators of adaptive XBP1 UPR arm, primary screen, cell-based, CHO-XBP1 luciferase reporter, luminescence, uHTS; IRE1-XBP1 UPR activation; percent of tunicamycin response, DMSO as zero; activation, % at 20 µM; 330,000 compounds, 0.33% hits;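 active means versus positive control, 20 µM dose yields 30% or more activation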;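 further: 100% = tunicamycin at 10 µg/mL and 0% = DMSO only wells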
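Material: CHO cell line with stable XBP1 luciferase reporter; buffer or medium: F12 medium containing 10% fetal bovine serum; compound: single point, 20 µM final compound, 1% DMSO; incubation: 6 h treatment, 37 °C; measured by: glow luminescence from Steady-Glo reagent; evaluation: activation, % of tunicamycin; control set: tunicamycin high, DMSO low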
NOD2 RIPK2 PPI: NOD2-RIPK2 binding disruptors in cells, primary screen, fluorescence, CHO cells, BLA complementation | CCF4 ratio | Receptor-interacting serine/threonine-protein kinase 2 (Homo sapiens), O43353 | inhibition, % at 4.98 µM | 360,000 compounds, 0.38% hits; in the data active means inhibition above about 21%;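 further: 0% = vehicle only and 100% = reference blocker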
TLR9-MyD88 block: inhibitors of TLR9-MyD88 association in cells, primary screen, cell-based, CHO, BLA complementation, fluorescence; Toll-like receptor 9 (Homo sapiens) + Myeloid differentiation primary response protein …; CCF4 FRET ratio; inhibition, % at 4.98 µM; 340,000 compounds, 0.21% hits; AID 504734, 2011;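 active means inhibition above the mean over all tested compounds plus 3 SD, cut at about 21% in these data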;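 further: 0% = DMSO only wells and 100% = clavulanate BLA inhibitor control wells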
UPR CHOP confirm: activators of apoptotic CHOP UPR arm, confirmation, cell-based, CHO-CHOP luciferase reporter, single concentration | AID 463112, 2010 | activation, % at 10 µM | 1,000 compounds, 64% hits | shares compounds with UPR CHOP act | CHO-CHOP cells, CHOP-luciferase reporter luminescence; percent of tunicamycin response, DMSO as zero; in the data active means activation above about 33%;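 further: 0% = DMSO wells and 100% = tunicamycin 10 µg/mL wells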
* hit, by the source's call; . = not tested or not shown.

SMILES | UPR CHOP act | CHOP inh | TLR4-MyD88 BLA | UPR XBP1 act | NOD2 RIPK2 PPI | TLR9-MyD88 block | UPR CHOP confirm
CC(C)(C)c1ccc(OCc2ccc(C(=O)N/N=C/c3ccc(O)c(O)c3)cc2)cc1 | 41* | 28 | -4 | 20 | -3 | 1 | 27
COc1ccccc1N1C(=O)C=C(Sc2nc(C)cc(C)n2)C1=O | 62* | 32 | . | 2 | -2 | . | 56*
O=C1N/C(=N/N=C/c2ccc(O)cc2)SC1Cc1ccccc1 (configuration not stated) | 0 | 18 | . | 1 | -16 | -9 | .
CCS(=O)(=O)c1ncc(Cl)c(C(=O)Nc2ccc(S(=O)(=O)N3CCCC(C)C3)cc2)n1 (configuration not stated) | -11 | . | . | -10 | 14 | 2 | .
Fc1ccc(NC(=S)Nc2nccs2)cc1 | 75* | -217 | 1 | 9 | -5 | 14 | 80*
CCc1nnc(NC(=O)c2nc(S(=O)(=O)Cc3ccccc3)ncc2Cl)s1 | 59* | . | . | -9 | 18 | 3 | 13
Cc1ccccc1/C=C/C(=O)c1ccc([N+](=O)[O-])o1 | 112* | . | . | 0 | . | . | 68*
CCN1CCN(CC(=O)N2N=C(c3cccs3)CC2c2ccc(OC)c(OC)c2)C(=O)C1=O (configuration not stated) | -1 | -10 | -14 | 1 | -19 | -8 | .
COc1cccc(N=Cc2c(O)c3ccccc3oc2=O)c1 | 101* | . | . | 108* | -7 | -2 | 52*
Cn1c(=O)c2cc(NC(=O)OCCF)ccc2n1Cc1cccc(C(F)(F)F)c1 | . | . | . | . | -1 | . | .
COc1cccc(-c2nnc3n2N=C(c2cc(OC)ccc2OC)CS3)c1 | 3 | 48 | 5 | 8 | -3 | -5 | .
Cc1c(Cl)cccc1N=C1NC(=O)CS1 | . | . | . | . | -4 | 1 | .
CC(CC(=O)c1ccc(F)cc1)N1CCN(c2ccccc2)CC1 (configuration not stated) | . | . | . | . | -2 | -5 | .
CCS(=O)(=O)c1cc([N+](=O)[O-])c(Sc2ccccc2NC(C)=O)s1 | 59* | -183 | . | 1 | -3 | -10 | 15
c1ccc(-c2nnc(C(c3ccccc3)c3ccccc3)o2)cc1 | 0 | 20 | 5 | -2 | -1 | 4 | .
COc1ccc(Cn2c(-c3ccc(OC)cc3)nc3c(c(=O)c4ccccc4n3C)c2=O)cc1 | 2 | 29 | -16 | 3 | . | . | .
CC(C)(C)n1nnnc1C(c1ccccc1)N1CCN(c2ccc(C(F)(F)F)cn2)CC1 (configuration not stated) | . | . | . | . | 1 | . | .
COc1cc(/C=C/C(=O)N2C(=O)c3cccc(N)c3C2=O)cc(OC)c1OC | 68* | 94* | 5 | 4 | 2 | 0 | 53*
O=C(Nc1cc([N+](=O)[O-])ccc1F)c1ccc2c(c1)OCCO2 | 99* | 6 | -6 | 3 | -10 | -1 | 3
COc1cccc2sc(Nc3nnc(-c4cccs4)o3)nc12 | 55* | . | 19 | 5 | 12 | 10 | 60*
CCc1ccc2nc(N(CCCN(C)C)C(=O)c3ccc(S(=O)(=O)N(C)C4CCCCC4)cc3)sc2c1 | 113* | . | . | 131* | 6 | -1 | 65*
Cc1ccc(S(=O)(=O)NC2OC(=O)C(Cl)=C2Cl)cc1 (configuration not stated) | 63* | -78 | 4 | -5 | -11 | -16 | 15
CC(=O)c1ccc(NC(=O)COC(=O)c2ccccc2N=Nc2ccc(N(C)C)cc2)cc1 | 44* | 29 | 1 | 9 | 0 | -4 | 55*
CCCC(=O)NC(c1ccccc1)c1ccc2cccnc2c1O (configuration not stated) | 51* | . | . | 3 | 3 | 1 | 26
O=C1NCC(Nc2ccc(Cl)cc2)C(=O)N1 (configuration not stated) | . | . | . | . | 3 | -4 | .
SMILES | UPR CHOP act | CHOP inh | TLR4-MyD88 BLA | UPR XBP1 act | NOD2 RIPK2 PPI | TLR9-MyD88 block | UPR CHOP confirm
COc1ccc(-n2nc3c(N4CCC(C(=O)NCCc5ccco5)CC4)nnc(C)c3c2C)cc1 | -1 | . | . | 8 | 1 | -5 | .
COc1ccc(C(O)c2nc(/C=C/c3ccc(C(F)(F)F)cc3)cs2)cc1 (configuration not stated) | . | . | . | . | -8 | . | .
Cn1cc([N+](=O)[O-])c(C(=O)Nc2cc(Oc3ccccc3)cc([N+](=O)[O-])c2)n1 | . | -36 | 7 | . | 3 | 6 | .
CN(CCCn1cnc2c(OCc3ccccc3)ncnc21)Cc1ccco1 | . | . | . | . | 5 | 3 | .
CCCCCOc1ccc(N2C(=O)CC(N(O)c3ccccc3)C2=O)cc1 (configuration not stated) | 112* | 38 | 5 | -1 | -9 | -4 | 143*
Cc1cccc(N=Nc2ccc(O)c3ncccc23)c1 | 86* | 105* | 6 | 7 | -12 | -8 | 69*
O=S(=O)(Nc1ccc(-c2cn3c(n2)SCC3)cc1)c1cc(F)ccc1F | . | . | . | . | -8 | 0 | .
O=C(O)c1ccc(/C=N/NC(=O)c2cc3c(ccc4ccccc43)o2)cc1 | 1 | . | . | -1 | 5 | 0 | .
Cc1cc(=O)oc2c(C)c(OCC(=O)NCCCN3CCOCC3)ccc12 | 0 | . | . | -4 | -2 | 8 | .
O=C(N/N=C/c1c[nH]c2ccccc12)c1sc2ccccc2c1Cl | 5 | -5 | 4 | 1 | 2 | 7 | .
CC(C)CC(N)c1csc(Nc2ncccn2)n1 (configuration not stated) | . | . | . | . | -5 | . | .
COc1cc(CNc2ccc3[nH]c(=O)[nH]c3c2)cc(Br)c1OCc1ccc(F)cc1 | 67* | . | . | 2 | -7 | -6 | 28
CCc1nc2c(OCC(=O)c3ccc(F)cc3)cccn2c1N(C)C(=O)c1ccc(OC)cc1 | . | . | . | . | 9 | . | .
Cc1ccc(C(C)C)c(OCC(=O)NN=C2CCCC(=O)C2)c1 | -1 | . | . | 2 | 2 | -2 | .
CCOc1ccc(C(=O)Nc2nc(C)c(C(=O)OC)s2)cc1 | 4 | -40 | . | 2 | -2 | . | .
Cc1c(C(=O)c2no[n+]([O-])c2C(=O)c2cnn(C)c2C)cnn1C | 55* | 4 | -14 | -7 | -1 | 1 | 91*
CCOc1ccc2nc(SC3CC(=O)N(c4ccc(C)cc4)C3=O)sc2c1 (configuration not stated) | 45* | 22 | -9 | -7 | 2 | -2 | 65*
COc1cccc(/C=N/NC(=O)Cn2nc(C)c([N+](=O)[O-])c2C)c1O | -2 | 51 | 2 | -3 | -9 | -4 | .
Cc1c(C#N)c(NC(=O)CCl)n(Cc2ccccc2)c1C | 113* | -12 | 6 | -5 | 6 | 2 | 57*
COc1ccc(Cl)cc1NC(=O)NC1CCCCC1 | 0 | 19 | -1 | -3 | -1 | -7 | .
